Key:
H22 mouse hepatoma cells = assay: H22 hepatoma xenograft model; type: in vivo, Kun Ming (KM) mice
In short: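 Kun Ming mice (eight/group) received 2×10^5 H22 hepatoma cells sc in the right armpit. Test compound (5, 15, 45 mg/kg) or adriamycin (2 mg/kg) in HS-15/N,N-dimethylformamide (1:1 v/v) was injected ip. Mice were weighed twice weekly and killed by cervical dislocation, and tumors were weighed. Inhibition (%) = (mean control tumor weight − mean treated)/mean control × 100.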

[1] = test system: BEL-7402 human hepatoma cells; assay: BEL-7402 human hepatoma xenograft model; type: in vivo, nude mice
[2] = test system: bone marrow polychromatic erythrocytes; details: 15 mg/kg, similar experiment conditions; cited from earlier work
[3] = cited from earlier work

## COc1cccc2c1C(=O)c1c(O)c3c(c(O)c1C2=O)C[C@@](O)(C(=O)CO)C[C@@H]3O[C@H]1C[C@H](N)[C@H](O)[C@H](C)O1 [ADM, adriamycin]
H22 mouse hepatoma cells; 2 mg/kg ip
  inhibitory rate of cancer growth: 51.9%
H22 mouse hepatoma cells; H22-bearing mice
  influence on body weights of mice: much more loss of body weight
H22 mouse hepatoma cells; H22 xenografts
  inhibition of body weight of mice: 25.1%
[1]; 2 mg/kg ip, BEL-7402 xenografts
  inhibitory rate: 73.5%
[1]; BEL7402 xenografts
  inhibition of body weight of mice: 33.3%
[1]; BEL-7402 xenografts, 3 weeks
  changes in body weights versus vehicle group: significantly reduced
[2]
  induction of micronuclei: induce large amounts of micronuclei
[3]
  bioavailability after oral administration: poor bioavailability
